Results on 5 molecules are retold here after ChEMBL document CHEMBL1150828, “Antimalarial, cytotoxic, and antifungal alkaloids from Duguetia hadrantha” (J Nat Prod, 2001).

The subject of data set [1] is Cryptococcus neoformans. The data set is described as follows: Antifungal activity against Cryptococcus neoformans ATCC 90113. In kind it is functional.
In data set [2] the test system is Plasmodium falciparum. The data set is described as follows: Antimalarial activity after 48 hrs against chloroquine-sensitive Plasmodium falciparum D6 as LDH activity by Makler method. The format is functional, organism-based. As to conditions: D6, 48 h. The procedure, abridged: (§1)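 Parasite lactate dehydrogenase (pLDH) assay adapted from Makler, run in 96-well microplates on two P. falciparum clones, W-2 and D-6 (D-6 chloroquine-sensitive). Chloroquine and artemisinin were positive controls, with DMSO as the vehicle control.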

The subject of data set [3] is BT-549. Kind of data set: Cytotoxicity against human BT549 cells after 2 to 7 days by neutral red assay. The format is functional, cell-based.
For data set [4], the system named is SK-OV-3. The data set is described as follows: Cytotoxicity against human SKOV3 cells after 2 to 7 days by neutral red assay. In kind it is functional, cell-based.
Data set [5] concerns KB. The data set is described as follows: Cytotoxicity against human KB cells after 2 to 7 days by neutral red assay. The format is functional, cell-based.
The test system of data set [6] is Cryptococcus neoformans. Kind of data set: Antifungal activity against Cryptococcus neoformans ATCC 90113 after 48 hrs by modified well microplate assay. In kind it is functional, organism-based. The note with it: Cryptococcus neoformans, ATCC 90113, 48 h; for IC50: read-out: IC50. Put shortly: (§2)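 ATCC strains (C. albicans B311 #90028, C. neoformans #90113, S. aureus #6535, MRSA #33591) were tested in a modified 96-well microplate protocol. […] Amphotericin B and rifampin served as positive controls and DMSO as the negative control.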

The target in data set [7] is Intercellular adhesion molecule (ICAM-1), Integrin alpha-L/beta-2 (Homo sapiens) (UniProt P20701+P05362+P05107). The data set is described as follows: Inhibition of LFA1/ICAM1-mediated aggregation of TPA-stimulated human HL60 cells pretreated 10 mins before TPA challenge measured after 16 hrs of PMA addition by microscopy. In kind it is cell-based. The note with it: HL-60. Put shortly:
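HL-60 cells at 1 × 10^6 cells/mL preincubated 10 min with sample, then PMA 10 ng/mL added; plates kept in CO2 incubator and aggregation scored microscopically 16 h after PMA; MIC reported; cytochalasin B, anti-LFA-1 and anti-ICAM-1 antibodies as positive controls.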

The test system of data set [8] is HL-60. Kind of data set: Cytotoxicity against human HL60 cells after 16 hrs by XTT/PMS assay. The note with it: HL-60, 16 h.
Data set [9] has as its system Staphylococcus aureus. Kind of data set: Antibacterial activity against methicillin-resistant Staphylococcus aureus ATCC 33591 after 48 hrs by modified well microplate assay. In kind it is functional, organism-based. Put shortly:
as §2

For data set [10], the system named is Staphylococcus aureus. Kind of data set: Antibacterial activity against Staphylococcus aureus ATCC 6535 after 48 hrs by modified well microplate assay. In kind it is functional, organism-based. The procedure, abridged:
as §2

Data set [11] can be described thus: Selectivity index, ratio of IC50 of african green monkey (Cercopithecus aethiops) Vero cells to IC50 for chloroquine-resistant Plasmodium falciparum W2. The format is toxicity, cell-based. As to conditions: read-out: Ratio IC50.
Data set [12] is described as follows: Specific index, ratio of IC50 for human HL60 cells to MIC for LFA1/ICAM1 mediated aggregation in TPA-stimulated human HL60 cells. The format is functional, HL-60. Put shortly: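 Ratio of XTT IC50 in HL-60 cells (4 h XTT-PMS read after the aggregation assay) to the microscopic aggregation MIC of PMA (10 ng/mL)-stimulated HL-60 cells scored 16 h after PMA.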

The test system of data set [13] is Candida albicans. Kind of data set: Antifungal activity against Candida albicans B311 after 48 hrs by modified well microplate assay. The format is functional, organism-based. The note with it: B311, 48 h. The procedure, abridged:
as §2

Data set [14] is described as follows: Selectivity index, ratio of IC50 of african green monkey (Cercopithecus aethiops) Vero cells to IC50 for chloroquine-sensitive Plasmodium falciparum D6. The format is toxicity, cell-based. As to conditions: read-out: Ratio IC50.
Data set [15] has as its system SK-MEL. Kind of data set: Cytotoxicity against human SK-MEL cells after 2 to 7 days by neutral red assay. In kind it is functional, cell-based.
Data set [16] relates to Plasmodium falciparum. Kind of data set: Antimalarial activity after 48 hrs against chloroquine-resistant Plasmodium falciparum W2 as LDH activity by Makler method. The note with it: W2, 48 h. The format is functional, organism-based. The procedure, abridged:
as §1

Data set [17] deals with Plasmodium falciparum. Kind of data set: Antimalarial activity against chloroquine-sensitive Plasmodium falciparum D6. In kind it is functional, organism-based. Put shortly:
(§3)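 In vitro antimalarial screen using the parasite lactate dehydrogenase (pLDH) assay, adapted from Makler et al. and run in 96-well microplates. Two P. falciparum clones were tested: W-2 (chloroquine-resistant) and D-6 (chloroquine-sensitive). Chloroquine and artemisinin served as positive controls and DMSO as the vehicle (negative) control. IC50 values were reported.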

Data set [18] has as its system Plasmodium falciparum. The data set is described as follows: Antimalarial activity against chloroquine-resistant Plasmodium falciparum W2. The format is functional, organism-based. Put shortly: as §3
Data set [19] concerns the target Intercellular adhesion molecule (ICAM-1), Integrin alpha-L/beta-2 (Homo sapiens, UniProt P05107+P05362+P20701). The data set is described as follows: Inhibition of LFA1/ICAM1-mediated CFSE-labeled TPA-stimulated human HL60 cell adhesion to ICAM1 expressing human HeLa cells after 45 mins by fluorescence analysis. In kind it is cell-based. The procedure, abridged:
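CFSE-labelled HL-60 cells plus sample added onto confluent ICAM-1-expressing HeLa monolayers with PMA 50 ng/mL; 45 min at 37 °C in CO2 incubator; nonadherent cells washed off, remainder lysed in 1% Triton X-100; fluorescence at ex 496/em 519 nm; anti-ICAM-1 antibody and cytochalasin B positive controls.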

Data set [20] in a line: Specific index, ratio of IC50 for human HL60 cells to IC50 for LFA1/ICAM1-mediated CFSE-labeled TPA-stimulated human HL60 cell adhesion to ICAM1 expressing human HeLa cells. The procedure, abridged: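 Index = HL-60 XTT IC50 / adhesion IC50. XTT: HL-60 at 1 × 10^6 cells/mL, sample 10 min, then PMA 10 ng/mL for 16 h; then XTT 1 mg/mL with 25 µM PMS for 4 h at 37 °C, A450 (ref 630). Adhesion: CFSE-labeled HL-60 on confluent HeLa monolayers, PMA 50 ng/mL, 45 min at 37 °C; nonadherent cells washed off, remainder lysed in 1% Triton X-100, fluorescence ex 496/em 519 nm.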

Converted amounts (≈) assume the structure as drawn. The source made the active and inactive calls. No cut-off for these calls is given here.

Intercellular adhesion molecule (ICAM-1), Integrin alpha-L/beta-2, sequence (P20701 whole entry): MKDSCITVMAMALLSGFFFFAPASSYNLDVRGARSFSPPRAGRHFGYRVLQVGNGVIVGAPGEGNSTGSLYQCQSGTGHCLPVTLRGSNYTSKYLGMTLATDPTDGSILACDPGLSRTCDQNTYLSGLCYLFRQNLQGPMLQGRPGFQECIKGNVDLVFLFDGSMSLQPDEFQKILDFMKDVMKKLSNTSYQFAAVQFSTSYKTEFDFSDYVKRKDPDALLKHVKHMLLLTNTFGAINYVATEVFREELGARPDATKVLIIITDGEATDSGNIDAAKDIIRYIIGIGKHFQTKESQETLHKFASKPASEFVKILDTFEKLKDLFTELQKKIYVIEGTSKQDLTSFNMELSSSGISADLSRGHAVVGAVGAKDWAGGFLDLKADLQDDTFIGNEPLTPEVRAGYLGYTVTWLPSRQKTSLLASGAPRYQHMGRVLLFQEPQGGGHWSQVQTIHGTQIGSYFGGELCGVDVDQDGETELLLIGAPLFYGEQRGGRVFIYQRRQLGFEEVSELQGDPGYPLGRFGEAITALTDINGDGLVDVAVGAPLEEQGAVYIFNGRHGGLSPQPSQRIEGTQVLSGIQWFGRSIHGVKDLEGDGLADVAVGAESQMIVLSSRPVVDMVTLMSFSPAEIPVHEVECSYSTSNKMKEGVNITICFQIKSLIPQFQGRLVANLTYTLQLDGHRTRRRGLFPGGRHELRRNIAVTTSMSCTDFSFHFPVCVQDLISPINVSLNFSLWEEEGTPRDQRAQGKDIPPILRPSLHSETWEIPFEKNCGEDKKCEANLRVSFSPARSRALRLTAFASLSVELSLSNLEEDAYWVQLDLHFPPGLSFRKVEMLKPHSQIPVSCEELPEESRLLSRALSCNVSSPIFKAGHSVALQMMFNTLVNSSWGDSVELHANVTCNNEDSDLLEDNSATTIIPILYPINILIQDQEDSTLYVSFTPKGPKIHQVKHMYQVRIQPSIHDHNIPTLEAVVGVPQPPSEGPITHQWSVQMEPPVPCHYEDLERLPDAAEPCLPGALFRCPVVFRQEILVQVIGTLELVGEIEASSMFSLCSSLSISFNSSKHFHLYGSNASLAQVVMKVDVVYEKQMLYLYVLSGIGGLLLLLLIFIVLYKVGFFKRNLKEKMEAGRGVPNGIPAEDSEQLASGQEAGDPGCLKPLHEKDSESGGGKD
Intercellular adhesion molecule (ICAM-1), Integrin alpha-L/beta-2, sequence (P05362 whole entry): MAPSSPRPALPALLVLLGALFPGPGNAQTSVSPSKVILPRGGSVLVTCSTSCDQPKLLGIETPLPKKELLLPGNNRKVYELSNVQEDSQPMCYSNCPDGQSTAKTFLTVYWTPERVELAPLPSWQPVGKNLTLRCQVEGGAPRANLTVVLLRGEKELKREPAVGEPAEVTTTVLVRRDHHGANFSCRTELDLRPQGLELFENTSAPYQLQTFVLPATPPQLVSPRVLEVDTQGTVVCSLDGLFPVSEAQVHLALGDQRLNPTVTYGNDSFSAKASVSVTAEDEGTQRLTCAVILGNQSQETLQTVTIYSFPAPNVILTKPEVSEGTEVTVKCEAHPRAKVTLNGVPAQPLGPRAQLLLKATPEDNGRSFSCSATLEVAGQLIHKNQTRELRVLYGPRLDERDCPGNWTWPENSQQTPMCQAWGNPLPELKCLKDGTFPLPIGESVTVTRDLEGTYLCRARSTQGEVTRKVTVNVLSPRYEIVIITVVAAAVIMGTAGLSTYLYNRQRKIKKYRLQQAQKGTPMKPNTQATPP
Intercellular adhesion molecule (ICAM-1), Integrin alpha-L/beta-2, sequence (P05107 whole entry): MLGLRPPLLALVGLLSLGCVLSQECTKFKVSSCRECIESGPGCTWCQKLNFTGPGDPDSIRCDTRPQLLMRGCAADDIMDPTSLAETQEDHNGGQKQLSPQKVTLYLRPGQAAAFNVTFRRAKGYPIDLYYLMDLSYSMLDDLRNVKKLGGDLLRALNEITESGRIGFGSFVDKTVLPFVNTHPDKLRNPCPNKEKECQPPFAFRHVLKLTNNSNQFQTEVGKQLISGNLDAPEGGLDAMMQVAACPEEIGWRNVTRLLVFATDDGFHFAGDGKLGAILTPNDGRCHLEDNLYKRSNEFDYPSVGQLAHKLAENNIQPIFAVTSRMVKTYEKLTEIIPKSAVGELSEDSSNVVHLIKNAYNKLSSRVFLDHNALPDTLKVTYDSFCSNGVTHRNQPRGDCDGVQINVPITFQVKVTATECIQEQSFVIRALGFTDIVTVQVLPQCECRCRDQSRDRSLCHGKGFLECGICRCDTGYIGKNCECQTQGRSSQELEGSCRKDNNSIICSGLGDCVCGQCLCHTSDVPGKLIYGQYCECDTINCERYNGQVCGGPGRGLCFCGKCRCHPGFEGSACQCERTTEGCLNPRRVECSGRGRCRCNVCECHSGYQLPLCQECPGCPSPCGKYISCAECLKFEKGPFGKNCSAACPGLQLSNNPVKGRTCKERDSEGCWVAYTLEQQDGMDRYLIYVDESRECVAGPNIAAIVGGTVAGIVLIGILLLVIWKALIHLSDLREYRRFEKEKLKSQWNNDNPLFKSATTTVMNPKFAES

In the case of `COc1cnc2c3c(nccc13)C(=O)c1ccccc1-2`, the MIC in data set [1] was 0.78 µg/mL (≈ 2.97 µM); in data set [6], 3.12 µg/mL (≈ 11.9 µM); in data set [7], 12.5 µg/mL (≈ 47.7 µM); in data set [10] (Staphylococcus aureus, ATCC 6535, 48 h), 25 µg/mL (≈ 95.3 µM); in data set [13] it was 20 µg/mL (≈ 76.3 µM). Moreover, the IC50 (as a rule, the concentration that gives 50% inhibition) was 0.28 µg/mL (≈ 1.07 µM) in data set [2]; “Not Active” in data set [3] (bt-549); more than 10 µg/mL in data set [4]; “Not Active” in [5] (kb); 0.65 µg/mL (≈ 2.48 µM) in data set [6]; 7.2 µg/mL (≈ 27.5 µM) in data set [8]. Further, the IC50 in data set [9] (Staphylococcus aureus, ATCC 33591, 48 h, read-out: IC50) was 20 µg/mL (≈ 76.3 µM); in data set [10] (Staphylococcus aureus, ATCC 6535, 48 h, read-out: IC50), 15 µg/mL (≈ 57.2 µM); in data set [13], 3 µg/mL (≈ 11.4 µM); in [15] it was more than 10 µg/mL; in data set [16], 0.095 µg/mL (≈ 0.362 µM). Moreover, the selectivity ratio was more than 50 in [11] and more than 17 in data set [14]. Further, the Ratio in data set [12] worked out at 0.6.
Turning to `COc1c2c3c(ccnc3c3ccccc13)C(=O)C(=O)N2C`, the IC50 in data set [2] is 0.55 µg/mL (≈ 1.88 µM); in data set [3] (Homo sapiens, BT-549, read-out: IC50) it was more than 10 µg/mL; in data set [4] it was 5 µg/mL (≈ 17.1 µM); in data set [5] (Homo sapiens, KB, read-out: IC50), more than 10 µg/mL; in data set [6], 50 µg/mL (≈ 171 µM); in [9], “Not Active”. The IC50 entry is “Not Active” in data set [10], 9 µg/mL (≈ 30.8 µM) in [13], 2 µg/mL (≈ 6.84 µM) in data set [15] and 0.28 µg/mL (≈ 0.958 µM) in [16]. In addition, the MIC entry in data set [9] and in [10] was “inactive” each time. For the same molecule, the selectivity ratio in data set [11] is more than 17; in data set [14] it was more than 8.7. Besides, in data set [13], the MIC is 50 µg/mL (≈ 171 µM).
For `C[C@@H]1[C@H](O)[C@@H](C)/C=C/C=C/C=C/C=C/C=C/C=C/C=C/[C@H](O[C@@H]2O[C@H](C)[C@@H](O)[C@H](N)[C@@H]2O)C[C@@H]2O[C@](O)(C[C@@H](O)C[C@@H](O)[C@H](O)CC[C@@H](O)C[C@@H](O)CC(=O)O[C@H]1C)C[C@H](O)[C@H]2C(=O)O` [AMPHOTERICIN B], the MIC amounted to 0.156 µg/mL (≈ 0.169 µM) in data set [6] and 0.02 µg/mL (≈ 0.0216 µM) in data set [13]. Besides, the IC50 in data set [6] is 0.045 µg/mL (≈ 0.0487 µM); in data set [9], “Not Active”; in data set [10], “Not Active”; in data set [13], 0.011 µg/mL (≈ 0.0119 µM). Further, the MIC entry in [9] and in data set [10] was “inactive” each time.
For the molecule `C[C@@H]1CC[C@H]2[C@@H](C)C(=O)O[C@@H]3O[C@@]4(C)CC[C@@H]1[C@]32OO4` [ARTEMISININ], the IC50 was found to be 0.005 µg/mL (≈ 0.0177 µM) in data set [2], 0.0018 µg/mL (≈ 0.00638 µM) in data set [17], 0.0044 µg/mL (≈ 0.0156 µM) in data set [16] and 0.0005 µg/mL (≈ 0.00177 µM) in data set [18]. In addition, the figures for the selectivity ratio in [11] and in data set [14] were more than 1080 and more than 952, respectively.
Regarding `C=C1[C@@H](C)[C@H]2[C@H](Cc3ccccc3)NC(=O)[C@]23OC(=O)/C=C/[C@H](O)CCC[C@@H](C)C/C=C/[C@H]3[C@@H]1O` [CYTOCHALASIN B], the IC50 in [19] was 521 nM; in data set [8], more than 30 µg/mL. Besides, the “Ratio IC50” value in data set [20] is listed as more than 120. Further, the MIC in [7] came out at 0.39 µg/mL (≈ 0.813 µM). The Ratio in data set [12] stood at 76.9.
